# According to PubChem BioAssay:
# Active and inactive are the calls of the source.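 How the source made its calls, unless noted: active means viability at or under a set limit in both replicates, limit being median viability minus 3 SD (cut at about 48% in these data, passing the limit was not always enough); inconclusive means at or under the limit in just one replicate; inactive means at or above the limit in both replicates.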
# How the values were obtained:
# [1] = Her2 expression decrease, cell viability multiplex – SKBR3 breast tumor cells, AlphaScreen, ATP viability, primary screen (AID 461;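 active means Her2 level under about 52% in both replicate screens, with viability over 70% of control, limit read from the data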;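 on Her2 level: lower value means less Her2 protein in the cells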;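 on viability: percent of carrier control wells set as 100% viability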); conditions: SKBR3 Her2 protein level, 18-24 h, measured here: SKBR3 viability, ATP luminescence, at 10 µM
# [2] = molecular target: Receptor tyrosine-protein kinase erbB-2 (Homo sapiens) (UniProt P04626); test: as above; conditions: 18-24 h, at 10 µM, stronger effect = lower value
# [3] = reduced viability of SK-BR-3 breast cancer cells – cell-based, 24 h, human, pilot screen (AID 572;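 active means viability at or below 10% of carrier control in both of two separate runs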;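 further: compound exposure lasted between 18 and 24 h rather than exactly 24 h; 100% = carrier-treated control wells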); conditions: SK-BR-3 viability, CellTiter-Glo luminescence, at 10 µM, stronger effect = lower value
# [4] = HUVEC growth inhibition – cell-based, human, primary screen (AID 575;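 active means viability at or below 30% in both replicate assays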;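 further: 100% = median of untreated cell wells with 0.1% DMSO on each plate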); conditions: HUVEC proliferation, CellTiter-Glo luminescence, 72 h; at 10 µM; stronger effect = lower value
# Procedure, shortened: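 Test system – primary HUVEC, no more than 12 passages · Dosing – one dose, 10 µM final, 0.1% DMSO · Times – 72 h treatment at 37 °C · Measured by – ATP-based CellTiter-Glo luminescent read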
# [5] = H69AR cell proliferation blockers – human, duplicate replicates, primary screen (AID 580); conditions: H69AR lung tumor cells viability, ATP luminescence, 72 h; at 10 µM; stronger effect = lower value;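 further: 100% = mean luminescence of untreated wells and 0% = no signal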
# [6] = MRP1 drug-resistance reversers in H69AR cells – cell-based, doxorubicin co-treatment, pilot screen (AID 601;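 active means viability loss from added drug above about 55%, and viability with drug at most 40%, in both replicates, limit read from the data, passing the limit was not always enough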); conditions: CellTiter-Glo, 72 h, at 10 µM; for differential viability (reversal): stronger effect = higher value
# [7] = yeast transport mutant growth inhibition pilot in 384-well plates, post-Golgi transport modulator project (AID 636; in the data active means inhibition above about 31%); conditions: absorbance 615 nm, about 18 h, stronger effect = higher value
# [8] = growth suppression of yeast trafficking mutant, preliminary HTS, modulators of trafficking downstream of Golgi apparatus project, 1536-format plate, OD 615 nm (AID 637; in the data active means inhibition above about 30%); conditions: yeast transport mutant growth, absorbance 615 nm, 18 h; stronger effect = higher value
# [9] = H69AR cells + 2 uM doxorubicin, measured here: viability with 2 uM doxorubicin, stronger effect = lower value
# [10] = H69AR cells, compound alone cytotoxicity
# Sequence of Receptor tyrosine-protein kinase erbB-2 (Homo sapiens) (P04626 whole entry, looked up): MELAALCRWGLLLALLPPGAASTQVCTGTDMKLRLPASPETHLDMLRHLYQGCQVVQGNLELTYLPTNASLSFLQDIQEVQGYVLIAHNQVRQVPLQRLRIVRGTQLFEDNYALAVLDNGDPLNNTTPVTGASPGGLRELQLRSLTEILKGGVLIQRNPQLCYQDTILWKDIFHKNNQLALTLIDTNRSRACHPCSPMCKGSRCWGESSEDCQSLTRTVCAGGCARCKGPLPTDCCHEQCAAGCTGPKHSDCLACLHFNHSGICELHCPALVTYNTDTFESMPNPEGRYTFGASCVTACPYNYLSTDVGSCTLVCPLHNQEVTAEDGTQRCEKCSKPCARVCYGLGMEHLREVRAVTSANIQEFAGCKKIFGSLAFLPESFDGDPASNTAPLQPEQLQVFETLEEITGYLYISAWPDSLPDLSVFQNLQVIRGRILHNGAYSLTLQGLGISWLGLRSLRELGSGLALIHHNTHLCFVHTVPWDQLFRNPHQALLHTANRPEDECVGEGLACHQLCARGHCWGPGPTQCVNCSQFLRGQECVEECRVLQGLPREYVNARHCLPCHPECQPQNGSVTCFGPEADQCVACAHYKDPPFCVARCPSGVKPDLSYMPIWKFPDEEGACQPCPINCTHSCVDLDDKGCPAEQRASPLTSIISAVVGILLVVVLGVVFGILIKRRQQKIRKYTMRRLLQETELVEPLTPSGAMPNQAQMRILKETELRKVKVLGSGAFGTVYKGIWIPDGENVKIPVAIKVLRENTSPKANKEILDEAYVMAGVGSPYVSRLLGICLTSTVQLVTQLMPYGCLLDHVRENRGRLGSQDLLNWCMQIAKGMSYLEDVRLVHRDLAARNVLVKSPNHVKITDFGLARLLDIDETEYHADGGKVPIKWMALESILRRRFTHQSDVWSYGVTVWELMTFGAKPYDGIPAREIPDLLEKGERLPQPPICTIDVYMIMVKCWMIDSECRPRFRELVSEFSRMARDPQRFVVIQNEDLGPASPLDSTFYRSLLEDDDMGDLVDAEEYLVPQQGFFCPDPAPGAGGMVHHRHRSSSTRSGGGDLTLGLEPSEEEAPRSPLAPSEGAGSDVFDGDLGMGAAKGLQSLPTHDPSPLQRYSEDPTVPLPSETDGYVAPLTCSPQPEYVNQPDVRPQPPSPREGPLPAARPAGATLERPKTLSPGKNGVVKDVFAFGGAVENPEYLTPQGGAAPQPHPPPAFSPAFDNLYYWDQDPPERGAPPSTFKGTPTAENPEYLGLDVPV
SMILES,viability [1] [%],Her2 level [2],viability [3],viability [4],viability [5],differential viability (reversal) ([6]; H69AR cells + 2 uM doxorubicin),"viability [6, 9] [%]","viability [6, 10] [%]",inhibition [7],inhibition [8]
Cc1cc(NCCN(C)C)n2nc(-c3cccs3)cc2n1,90,107% (inactive),90% (inactive),102% (inactive),92.6% (inactive),10.5% (inactive),82.1,92.6,-4.8% (inactive),-2.62% (inactive)
COc1cc2[nH]c(=O)n(CCC(=O)N3CCc4ccccc4C3)c(=O)c2cc1OC,102,106% (inactive),102% (inactive),116% (inactive),92.4% (inactive),-2.6% (inactive),95,92.4,-4.73% (inactive),-2.33% (inactive)
Cn1c(-c2ccccc2)cc(=O)c2ccccc21,98.5,109% (inactive),98.5% (inactive),102% (inactive),96.6% (inactive),-6.83% (inactive),103,96.6,-1.43% (inactive),-2.13% (inactive)
COc1ccccc1Nc1nc(N)nc(CSc2nccc(C)n2)n1,99,90.5% (inactive),99% (inactive),107% (inactive),91% (inactive),5.23% (inactive),85.7,91,-3.82% (inactive),0% (inactive)
CC(=O)OCC(=O)c1ccc2ccn(C(C)=O)c2c1,106,89% (inactive),106% (inactive),94.9% (inactive),90.5% (inactive),-1.94% (inactive),92.5,90.5,-5.33% (inactive),3.11% (inactive)
CCCn1c2c(c(O)c(C(=O)NC)c1=O)CCCC2,124,95% (inactive),124% (inactive),92.7% (inactive),86% (inactive),-7.29% (inactive),93.3,86,-4.34% (inactive),2.42% (inactive)
COc1ccccc1N1CCN(C(=O)c2c(-c3c(Cl)cccc3Cl)noc2C)CC1,104,82.5% (inactive),104% (inactive),79% (inactive),105% (inactive),15% (inactive),90.3,105,-5.95% (inactive),2.46% (inactive)
N#Cc1ccc(CSc2nnc(-c3cnccn3)o2)cc1,106,110% (inactive),106% (inactive),93.8% (inactive),106% (inactive),23.4% (inactive),82.5,106,-0.67% (inactive),-0.97% (inactive)
CCOc1ccccc1NS(=O)(=O)c1c(C)noc1C,97.5,93.5% (inactive),97.5% (inactive),91.3% (inactive),109% (inactive),16.6% (inactive),92.1,109,-3.42% (inactive),-0.95% (inactive)
CCCCCC1CC(CC(=O)O)C(=O)O1 (stereo not given),100,96% (inactive),100% (inactive),82.5% (inactive),104% (inactive),7.44% (inactive),96.2,104,-4.87% (inactive),7.67% (inactive)
CCCOc1ccc(N2C(=O)C3ON(c4ccccc4)C(c4ccc(O)c(OC)c4)C3C2=O)cc1 (stereo not given),106,100% (inactive),106% (inactive),71.6% (inactive),93.8% (inactive),10.6% (inactive),83.3,93.8,-3.03% (inactive),3.55% (inactive)
O=C1c2ccccc2C(=O)N1Cc1nc2ccccc2c(=O)n1CCN1CCOCC1,97.5,81.5% (inactive),97.5% (inactive),111% (inactive),88.8% (inactive),-3.33% (inactive),92.2,88.8,-1.18% (inactive),-4% (inactive)
CCCCc1c(O)nc(SCCN(C)C)n(-c2ccccc2)c1=O,93.5,110% (inactive),93.5% (inactive),99.5% (inactive),102% (inactive),2.55% (inactive),99,102,-1.18% (inactive),2.62% (inactive)
COC(=O)c1ccc(C2NC(C(=O)O)CS2)cc1 (stereo not given),132,103% (inactive),132% (inactive),102% (inactive),89% (inactive),-8.38% (inactive),97.3,89,-0.79% (inactive),3.02% (inactive)
CCOC(=O)c1ccc(NC(=O)CSc2n[nH]c(-c3ccncc3)n2)cc1,87.5,102% (inactive),87.5% (inactive),80% (inactive),87.7% (inactive),-1.68% (inactive),89.4,87.7,-3.11% (inactive),1.27% (inactive)
COc1ccc(CNc2nc(NCc3ccc(OC)cc3)n(S(C)(=O)=O)n2)cc1,104,114% (inactive),104% (inactive),92.6% (inactive),110% (inactive),8.61% (inactive),101,110,0% (inactive),0.82% (inactive)
CC1CCCC(NC(=O)CSc2ncccc2C(=O)O)C1C (stereo not given),95,79% (inactive),95% (inactive),86.4% (inactive),87.8% (inactive),3.03% (inactive),84.7,87.8,-4.61% (inactive),-4.36% (inactive)
O=C1CCCC2=C1C(c1ccc(Br)cc1)c1c([nH]c(=S)[nH]c1=O)N2 (stereo not given),84,112% (inactive),84% (inactive),99.3% (inactive),91.7% (inactive),6.69% (inactive),85.1,91.7,-4.47% (inactive),8.67% (inactive)
COc1ccc(OC)c(C(=O)c2nc3c(n2O)CCCCC3)c1,78.5,122% (inactive),78.5% (inactive),99.9% (inactive),93.2% (inactive),-4.37% (inactive),97.6,93.2,-5.13% (inactive),0.98% (inactive)
CCC(C)(C)NC(=O)CN(Cc1ccc2c(c1)OCO2)C(=O)CCC(=O)Nc1ccccn1,132,118% (inactive),132% (inactive),105% (inactive),92.5% (inactive),2.38% (inactive),90.1,92.5,-5.06% (inactive),-2.3% (inactive)
Cn1cnc(S(=O)(=O)NCc2cccs2)c1,102,102% (inactive),102% (inactive),96.5% (inactive),95.5% (inactive),7.67% (inactive),87.8,95.5,0.68% (inactive),-1.9% (inactive)
CC1(C)OC(=O)C(=CNc2ccccc2)C(=O)O1,98,94% (inactive),98% (inactive),98.7% (inactive),108% (inactive),10.9% (inactive),97.2,108,0.39% (inactive),0.18% (inactive)
COc1cccc(NC(=O)Cc2nnc(SCC(=O)c3ccccc3)n2C)c1,92,83.5% (inactive),92% (inactive),85% (inactive),68.1% (inactive),8.65% (inactive),59.4,68.1,-2.24% (inactive),-3.49% (inactive)
Cc1ccc(-n2ncc(C(=O)N3CCc4ccccc4C3)c2NC(=O)c2ccco2)cc1C,94,92% (inactive),94% (inactive),83.6% (inactive),86.1% (inactive),-3.83% (inactive),89.9,86.1,-0.13% (inactive),-3.44% (inactive)
COc1ccc(-c2ccc(CCC(=O)O)n2NC(=O)c2cccs2)cc1,122,92% (inactive),122% (inactive),95.5% (inactive),101% (inactive),3% (inactive),98.3,101,-2.76% (inactive),2.06% (inactive)
CCOc1ccc2nc(SCC#N)c(C#N)cc2c1,93,106% (inactive),93% (inactive),104% (inactive),100% (inactive),16.1% (inactive),84,100,-3.2% (inactive),-0.32% (inactive)
CC(=O)c1cccc(S(=O)(=O)N2CCC(n3nnc4cc(F)ccc43)CC2)c1,88,92.5% (inactive),88% (inactive),92.9% (inactive),93.9% (inactive),8.11% (inactive),85.8,93.9,-5.14% (inactive),-2.62% (inactive)
Cc1cc(NC(=O)C23CCC(C)(c4nc5cc(Cl)c(Cl)cc5nc42)C3(C)C)no1 (stereo not given),124,96.5% (inactive),124% (inactive),88.5% (inactive),91.6% (inactive),14.6% (inactive),77.1,91.6,-3.42% (inactive),6.29% (inactive)
CCOC(=O)C1=C(O)CCn2c1nc1ccccc12,122,116% (inactive),122% (inactive),101% (inactive),101% (inactive),17.7% (inactive),83.6,101,-8.9% (inactive),0% (inactive)
